Laboratory results taken from ChEMBL document CHEMBL5356993, “Novel pyrazolo[3,4-d]pyrimidine derivatives: design, synthesis, anticancer evaluation, VEGFR-2 inhibition, and antiangiogenic activity” (RSC Med Chem, 2023).

Legend:
Assay type in all cases: functional
Settings in all cases: read-out: GI
OVCAR-5 = assay: Antiproliferative activity against human OVCAR-5 cells assessed as cell growth inhibition at 10 uM incubated for 48 hrs by SRB assay relative to control
Method in brief: (§1)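 Cells plated in 96-well plates at […] cells/well and preincubated 24 h at 37 °C, 5% CO2. Time-zero plates were TCA-fixed. Compound was diluted in medium with 50 µg/mL gentamicin and cells exposed for 48 h. Adherent cells fixed with 10% final TCA; suspension cells with 16% final TCA. Plates stained with 0.4% SRB in 1% acetic acid, dye solubilized in 10 mM Trizma, absorbance read at 515 nm. Percent growth calculated against time-zero and control.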

COLO 205 = assay: Antiproliferative activity against human COLO 205 cells assessed as cell growth inhibition at 10 uM incubated for 48 hrs by SRB assay relative to control
HCT-15 = assay: Antiproliferative activity against human HCT-15 cells assessed as cell growth inhibition at 10 uM incubated for 48 hrs by SRB assay relative to control
HT-29 = assay: Antiproliferative activity against human HT-29 cells assessed as cell growth inhibition at 10 uM incubated for 48 hrs by SRB assay relative to control; method in brief: as §1
KM12 = assay: Antiproliferative activity against human KM12 cells assessed as cell growth inhibition at 10 uM incubated for 48 hrs by SRB assay relative to control; method in brief: as §1
SW-620 = assay: Antiproliferative activity against human SW620 cells assessed as cell growth inhibition at 10 uM incubated for 48 hrs by SRB assay relative to control
Method in brief: (§2)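 Cells pre-incubated 24 h at 37°C, 5% CO2, then exposed to compound (DMSO stock diluted in medium with 50 µg/mL gentamicin) for 48 h. Adherent cells fixed with cold TCA (final 10%, 60 min, 4°C); suspension cells fixed with 16% TCA final. Stained with 0.4% SRB in 1% acetic acid for 10 min, dye solubilized in 10 mM Trizma base, absorbance read at 515 nm. Growth calculated against time-zero and untreated control plates.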

SF-295 = assay: Antiproliferative activity against human SF-295 cells assessed as cell growth inhibition at 10 uM incubated for 48 hrs by SRB assay relative to control; method in brief: as §1
SF-539 = assay: Antiproliferative activity against human SF-539 cells assessed as cell growth inhibition at 10 uM incubated for 48 hrs by SRB assay relative to control; method in brief: as §1
SNB-19 = assay: Antiproliferative activity against human SNB-19 cells assessed as cell growth inhibition at 10 uM incubated for 48 hrs by SRB assay relative to control; method in brief: as §2
SNB-75 = assay: Antiproliferative activity against human SNB-75 cells assessed as cell growth inhibition at 10 uM incubated for 48 hrs by SRB assay relative to control; method in brief: as §2
U-251 = assay: Antiproliferative activity against human U-251 cells assessed as cell growth inhibition at 10 uM incubated for 48 hrs by SRB assay relative to control; method in brief: as §2
LOX IMVI = assay: Antiproliferative activity against human LOX IMVI cells assessed as cell growth inhibition at 10 uM incubated for 48 hrs by SRB assay relative to control
Malme-3M = assay: Antiproliferative activity against human Malme-3M cells assessed as cell growth inhibition at 10 uM incubated for 48 hrs by SRB assay relative to control
M14 = assay: Antiproliferative activity against human M14 cells assessed as cell growth inhibition at 10 uM incubated for 48 hrs by SRB assay relative to control; method in brief: as §1
MDA-MB-435 = assay: Antiproliferative activity against human MDA-MB-435 cells assessed as cell growth inhibition at 10 uM incubated for 48 hrs by SRB assay relative to control
SK-MEL-2 = assay: Antiproliferative activity against human SK-MEL-2 cells assessed as cell growth inhibition at 10 uM incubated for 48 hrs by SRB assay relative to control; method in brief: as §1
UACC-257 = assay: Antiproliferative activity against human UACC-257 cells assessed as cell growth inhibition at 10 uM incubated for 48 hrs by SRB assay relative to control; method in brief: as §2
UACC-62 = assay: Antiproliferative activity against human UACC-62 cells assessed as cell growth inhibition at 10 uM incubated for 48 hrs by SRB assay relative to control; method in brief: as §2
OVCAR-4 = assay: Antiproliferative activity against human OVCAR-4 cells assessed as cell growth inhibition at 10 uM incubated for 48 hrs by SRB assay relative to control
A498 = assay: Antiproliferative activity against human A498 cells assessed as cell growth inhibition at 10 uM incubated for 48 hrs by SRB assay relative to control; method in brief: as §1
ACHN = assay: Antiproliferative activity against human ACHN cells assessed as cell growth inhibition at 10 uM incubated for 48 hrs by SRB assay relative to control
CAKI-1 = assay: Antiproliferative activity against human CAKI-1 cells assessed as cell growth inhibition at 10 uM incubated for 48 hrs by SRB assay relative to control
RXF 393 = assay: Antiproliferative activity against human RXF 393 cells assessed as cell growth inhibition at 10 uM incubated for 48 hrs by SRB assay relative to control; method in brief: as §1
DU-145 = assay: Antiproliferative activity against human DU-145 cells assessed as cell growth inhibition at 10 uM incubated for 48 hrs by SRB assay relative to control
BT-549 = assay: Antiproliferative activity against human BT-549 cells assessed as cell growth inhibition at 10 uM incubated for 48 hrs by SRB assay relative to control
HOP-92 = assay: Antiproliferative activity against human HOP-92 cells assessed as cell growth inhibition at 10 uM incubated for 48 hrs by SRB assay relative to control; method in brief: as §1
EKVX = assay: Antiproliferative activity against human EKVX cells assessed as cell growth inhibition at 10 uM incubated for 48 hrs by SRB assay relative to control
A549 = assay: Antiproliferative activity against human A549 cells assessed as cell growth inhibition at 10 uM incubated for 48 hrs by SRB assay relative to control
RPMI-8226 = assay: Antiproliferative activity against human RPMI-8226 cells assessed as cell growth inhibition at 10 uM incubated for 48 hrs by SRB assay relative to control
MOLT-4 = assay: Antiproliferative activity against human MOLT-4 cells assessed as cell growth inhibition at 10 uM incubated for 48 hrs by SRB assay relative to control
K562 = assay: Antiproliferative activity against human K562 cells assessed as cell growth inhibition at 10 uM incubated for 48 hrs by SRB assay relative to control
HL-60(TB) = assay: Antiproliferative activity against human HL-60(TB) cells assessed as cell growth inhibition at 10 uM incubated for 48 hrs by SRB assay relative to control
Method in brief: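 Cells were plated at […] cells/well and preincubated 24 h at 37°C, 5% CO2, with time-zero plates TCA-fixed. Compound was diluted from DMSO stock in medium with 50 µg/mL gentamicin, then exposed for 48 h. Settled suspension cells were fixed with 80% TCA (final 16%), stained with 0.4% SRB and solubilized in 10 mM Trizma, A515. Growth was taken relative to Tz and control.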

| SMILES | inhibition of growth at 10 µM (OVCAR-5) | inhibition of growth at 10 µM (COLO 205) | inhibition of growth at 10 µM (HCT-15) | inhibition of growth at 10 µM (HT-29) | inhibition of growth at 10 µM (KM12) | inhibition of growth at 10 µM (SW-620) | inhibition of growth at 10 µM (SF-295) | inhibition of growth at 10 µM (SF-539) | inhibition of growth at 10 µM (SNB-19) | inhibition of growth at 10 µM (SNB-75) | inhibition of growth at 10 µM (U-251) | inhibition of growth at 10 µM (LOX IMVI) | inhibition of growth at 10 µM (Malme-3M) | inhibition of growth at 10 µM (M14) | inhibition of growth at 10 µM (MDA-MB-435) | inhibition of growth at 10 µM (SK-MEL-2) | inhibition of growth at 10 µM (UACC-257) | inhibition of growth at 10 µM (UACC-62) | inhibition of growth at 10 µM (OVCAR-4) | inhibition of growth at 10 µM (A498) | also measured |
| --- | --- | --- | --- | --- | --- | --- | --- | --- | --- | --- | --- | --- | --- | --- | --- | --- | --- | --- | --- | --- | --- |
| Cc1nc2c(cnn2-c2ccccc2)c(=O)n1-c1ccc(NC(=O)c2ccc(F)cc2)cc1 | < 15% | 37.7% | 33.9% | 36.5% | 35.9% | 23.5% | 60.4% | < 15% | 19.6% | 35.5% | 18.9% | 38.2% | 31.6% | 37.1% | 46.2% | 22.1% | 68.2% | 36.9% | 59.9% | < 15% | inhibition of growth at 10 µM (ACHN): 39%; inhibition of growth at 10 µM (CAKI-1): 34.3%; inhibition of growth at 10 µM (RXF 393): 20.9%; inhibition of growth at 10 µM (DU-145): 19.3%; inhibition of growth at 10 µM (BT-549): 54%; inhibition of growth at 10 µM (HOP-92): < 15%; inhibition of growth at 10 µM (EKVX): 69.8%; inhibition of growth at 10 µM (A549): 45%; inhibition of growth at 10 µM (RPMI-8226): 64.8%; inhibition of growth at 10 µM (MOLT-4): 94.6%; inhibition of growth at 10 µM (K562): 72.8%; inhibition of growth at 10 µM (HL-60(TB)): 57.5% |
| Cc1ccc(C(=O)Nc2ccc(-n3c(C)nc4c(cnn4-c4ccccc4)c3=O)cc2)cc1 | < 15% | 22.6% | 24.6% | 28.8% | 22.5% | < 15% | 49.4% | 18.6% | 17.9% | 17.2% | < 15% | 32.8% | 32.3% | 26.8% | 29.4% | 21.7% | 58% | 39.2% | 50.2% | < 15% | inhibition of growth at 10 µM (ACHN): 38.2%; inhibition of growth at 10 µM (CAKI-1): 27.6%; inhibition of growth at 10 µM (RXF 393): < 15%; inhibition of growth at 10 µM (DU-145): 15.1%; inhibition of growth at 10 µM (BT-549): 40.8%; inhibition of growth at 10 µM (HOP-92): < 15%; inhibition of growth at 10 µM (EKVX): 69.5%; inhibition of growth at 10 µM (A549): 34.2%; inhibition of growth at 10 µM (RPMI-8226): 41.6%; inhibition of growth at 10 µM (MOLT-4): 65.7%; inhibition of growth at 10 µM (K562): 68.8%; inhibition of growth at 10 µM (HL-60(TB)): 48.6% |
